Experimental data taken from ChEMBL document CHEMBL3217724, “Synthesis and evaluation of a series of benzothiophene acrylonitrile analogs as anticancer agents” (Medchemcomm, 2013).

Key:
Assay type in all cases: functional
CCRF-CEM = test: Growth inhibition of human CCRF-CEM cells
Procedure, shortened: (§1)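 NCI 60-human-cancer-cell-line panel, five-dose screen after a preliminary screen. GI50 is the molar concentration giving 50% growth inhibition.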

[1] = Growth inhibition of human UO31 cells; conditions: UO-31
Procedure, shortened: (§2)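 NCI 60-cell-line panel, five-dose screen; GI50 is the molar concentration giving 50% growth inhibition.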

Malme-3M = test: Growth inhibition of human MALME-3M cells; procedure, shortened: as §1
HCT-116 = test: Growth inhibition of human HCT116 cells; procedure, shortened: as §1
786-0 = test: Growth inhibition of human 786-0 cells; procedure, shortened: as §1
[2] = Growth inhibition of human OVCAR5 cells; conditions: OVCAR-5; procedure, shortened: as §1
SW-620 = test: Growth inhibition of human SW620 cells; procedure, shortened: as §2
HT-29 = test: Growth inhibition of human HT-29 cells; procedure, shortened: as §1
[3] = Growth inhibition of human SF539 cells; conditions: SF-539; procedure, shortened: as §1
U-251 = test: Growth inhibition of human U251 cells; procedure, shortened: as §2
SN12C = test: Growth inhibition of human SN12C cells; procedure, shortened: as §2
SNB-19 = test: Growth inhibition of human SNB19 cells; procedure, shortened: as §2
K562 = test: Growth inhibition of human K562 cells; procedure, shortened: as §1
IGROV-1 = test: Growth inhibition of human IGROV1 cells; procedure, shortened: as §1
SK-MEL-2 = test: Growth inhibition of human SK-MEL-2 cells; procedure, shortened: as §1
[4] = Growth inhibition of human HOP92 cells; conditions: HOP-92; procedure, shortened: as §1
SK-OV-3 = test: Growth inhibition of human SKOV3 cells; procedure, shortened: as §2
NCI-H226 = test: Growth inhibition of human NCI-H226 cells; procedure, shortened: as §1
A498 = test: Growth inhibition of human A498 cells; procedure, shortened: as §1
DU-145 = test: Growth inhibition of human DU145 cells; procedure, shortened: as §1
[5] = Growth inhibition of human UACC62 cells; conditions: UACC-62; procedure, shortened: as §2
SF-268 = test: Growth inhibition of human SF268 cells; procedure, shortened: as §1
SNB-75 = test: Growth inhibition of human SNB75 cells; procedure, shortened: as §2
HL-60(TB) = test: Growth inhibition of human HL-60(TB) cells; procedure, shortened: as §1
NCI-H460 = test: Growth inhibition of human NCI-H460 cells; procedure, shortened: as §1
[6] = Growth inhibition of human OVCAR8 cells; conditions: OVCAR-8; procedure, shortened: as §1
[7] = Growth inhibition of human RXF393 cells; conditions: RXF 393; procedure, shortened: as §1
[8] = Growth inhibition of human NCI-ADR-RES cells; procedure, shortened: as §1
[9] = Growth inhibition of human EKVX cells; procedure, shortened: as §1
[10] = Growth inhibition of human HCC2998 cells; conditions: HCC 2998; procedure, shortened: as §1
MCF7 = test: Growth inhibition of human MCF7 cells; procedure, shortened: as §1
[11] = Growth inhibition of human OVCAR4 cells; conditions: OVCAR-4; procedure, shortened: as §1
[12] = Growth inhibition of human BT549 cells; conditions: BT-549; procedure, shortened: as §1
[13] = Growth inhibition of human UACC257 cells; conditions: UACC-257; procedure, shortened: as §2
PC-3 = test: Growth inhibition of human PC3 cells; procedure, shortened: as §1
A549 = test: Growth inhibition of human A549 cells; procedure, shortened: as §1
[14] = Growth inhibition of human Hs578T cells; conditions: Hs-578T; procedure, shortened: as §1
COLO 205 = test: Growth inhibition of human COLO205 cells; procedure, shortened: as §1
ACHN = test: Growth inhibition of human ACHN cells; procedure, shortened: as §1
NCI-H322M = test: Growth inhibition of human NCI-H322M cells; procedure, shortened: as §1
[15] = Growth inhibition of human LOXIMVI cells; conditions: LOX IMVI; procedure, shortened: as §1
RPMI-8226 = test: Growth inhibition of human RPMI8226 cells; procedure, shortened: as §1
[16] = Growth inhibition of human SF295 cells; conditions: SF-295; procedure, shortened: as §1
M14 = test: Growth inhibition of human M14 cells; procedure, shortened: as §1
[17] = Growth inhibition of human HCT15 cells; conditions: HCT-15; procedure, shortened: as §1
CAKI-1 = test: Growth inhibition of human Caki1 cells; procedure, shortened: as §1
NCI-H23 = test: Growth inhibition of human NCI-H23 cells; procedure, shortened: as §1
SK-MEL-28 = test: Growth inhibition of human SK-MEL-28 cells; procedure, shortened: as §1
[18] = Growth inhibition of human OVCAR3 cells; conditions: OVCAR-3; procedure, shortened: as §1
HOP-62 = test: Growth inhibition of human HOP62 cells; procedure, shortened: as §1
SK-MEL-5 = test: Growth inhibition of human SK-MEL-5 cells; procedure, shortened: as §1
NCI-H522 = test: Growth inhibition of human NCI-H522 cells; procedure, shortened: as §1
MDA-MB-231 = test: Growth inhibition of human MDA-MB-231 cells; procedure, shortened: as §1
TK-10 = test: Growth inhibition of human TK10 cells; procedure, shortened: as §2
[19] = Growth inhibition of human MOLT4 cells; conditions: MOLT-4; procedure, shortened: as §1
MDA-MB-435 = test: Growth inhibition of human MDA-MB-435 cells; procedure, shortened: as §1
KM12 = test: Growth inhibition of human KM12 cells; procedure, shortened: as §1
T47D = test: Growth inhibition of human T47D cells; procedure, shortened: as §2
SR = test: Growth inhibition of human SR cells; procedure, shortened: as §2

For `COc1ccc(/C(C#N)=C/c2cc3ccccc3s2)cc1OC`, the GI50 (CCRF-CEM) was 28.6 nM, the GI50 [1] was 18.7 nM and the GI50 (Malme-3M) was > 100 nM. For the same compound, the GI50 (HCT-116) was 41.1 nM, the GI50 (786-0) was 33.7 nM and the GI50 [2] was 50 nM. For the same compound, the GI50 (SW-620) was 24.2 nM, the GI50 (HT-29) was 31.8 nM and the GI50 [3] was 10.6 nM. The GI50 (U-251) was 64 nM, the GI50 (SN12C) was 13.6 nM and the GI50 (SNB-19) was 44.4 nM. The GI50 (K562) was 35.4 nM, the GI50 (IGROV-1) was 61.8 nM and the GI50 (SK-MEL-2) was > 100 nM. The GI50 [4] was > 100 nM, the GI50 (SK-OV-3) was 63.4 nM and the GI50 (NCI-H226) was > 100 nM. The GI50 (A498) was 26.6 nM, the GI50 (DU-145) was 36.6 nM and the GI50 [5] was 45.9 nM. It also gave a GI50 (SF-268) of 45.2 nM, a GI50 (SNB-75) of 13.7 nM and a GI50 (HL-60(TB)) of 22.2 nM. It also gave a GI50 (NCI-H460) of 35.4 nM, a GI50 [6] of 25.1 nM and a GI50 [7] of 90.9 nM. It also gave a GI50 [8] of 10.5 nM, a GI50 [9] of 90.8 nM and a GI50 [10] of 66.5 nM. For the same compound, the GI50 (MCF7) was 47.8 nM, the GI50 [11] was > 100 nM and the GI50 [12] was 28.3 nM. For the same compound, the GI50 [13] was > 100 nM, the GI50 (PC-3) was 29.7 nM and the GI50 (A549) was 70 nM. For the same compound, the GI50 [14] was 30 nM, the GI50 (COLO 205) was 36.1 nM and the GI50 (ACHN) was 85.4 nM. The GI50 (NCI-H322M) was 31.5 nM, the GI50 [15] was 60.7 nM and the GI50 (RPMI-8226) was 29.8 nM. For the same compound, the GI50 [16] was 10 nM, the GI50 (M14) was 61.1 nM and the GI50 [17] was 48.2 nM. The GI50 (CAKI-1) was 82.7 nM, the GI50 (NCI-H23) was 57.9 nM and the GI50 (SK-MEL-28) was > 100 nM. The GI50 [18] was 22 nM, the GI50 (HOP-62) was 47 nM and the GI50 (SK-MEL-5) was 21 nM. For the same compound, the GI50 (NCI-H522) was 10 nM, the GI50 (MDA-MB-231) was 26.9 nM and the GI50 (TK-10) was 45.2 nM. For the same compound, the GI50 [19] was 53.5 nM, the GI50 (MDA-MB-435) was 10 nM and the GI50 (KM12) was 10 nM. The GI50 (T47D) was > 100 nM and the GI50 (SR) was 10 nM.
